Laboratory results as given in ChEMBL document CHEMBL4689842, “EUbOPEN Chemogenomics Library wave 1” (2021).

What was measured:
Fibroblast = test: Incucyte cell viability with human fibroblast; type: toxicity, cell-based; conditions: 10 µM, compound concentration 10 uM; further: filed as whole numbers so only -1 and 0 and 1 occur
U2OS = test: Multiplex assay against U2OS; type: toxicity, cell-based; conditions: human
Summary of the method: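 Imaging took place on a CQ1 microscope at 37°C and 5% CO2 once compound had been added to live cells stained at seeding with Hoechst33342, BioTracker Green Microtubule Cytoskeleton Dye, MitoTracker Red and Annexin V Alexa Fluor 680. CellPathfinder machine-learning gating classed cells as Hoechst high-intensity objects or normal cells, classed normal cells as having healthy, pyknosed or fragmented nuclei, and classed pyknosed cells as mitotic or apoptotic. Tubulin, mitochondrial-mass and membrane-permeability phenotypes are per cents of the healthy-nucleus cells.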

[1] = 12 h, 1 µM, compound concentration 1 uM, replicate 1
[2] = 12 h, 1 µM, compound concentration 1 uM, replicate 2
[3] = 12 h, 10 µM, compound concentration 10 uM, replicate 1
[4] = 12 h, 10 µM, compound concentration 10 uM, replicate 2
[5] = 24 h, 1 µM, compound concentration 1 uM, replicate 1
[6] = 24 h, 1 µM, compound concentration 1 uM, replicate 2
[7] = 24 h, 10 µM, compound concentration 10 uM, replicate 1
[8] = 24 h, 10 µM, compound concentration 10 uM, replicate 2

Structure (SMILES): CNC(=O)c1cc(Oc2ccc(NC(=O)Nc3cc(C(C)(C)C)nn3-c3ccc4ncccc4c3)c(F)c2)ccn1 [REBASTINIB]
- Growth Rate (Fibroblast; 0 h, replicate number 1, timepoint 0 hours): 0
- Growth Rate (Fibroblast; 6 h, replicate number 2, timepoint 6 hours): 1
- Growth Rate (Fibroblast; 12 h, replicate number 1, timepoint 12 hours): 0
- Growth Rate (Fibroblast; 18 h, replicate number 1, timepoint 18 hours): 0
- Growth Rate (Fibroblast; 24 h, replicate number 1, timepoint 24 hours): 0
- Population Apoptotic (%) (U2OS; [1]): 46%
- Population Fragmented Nuclei (%) (U2OS; [1]): 3%
- Population Healthy Nuclei (%) (U2OS; [1]): 88%
- Population Hoechst High Intensity Objects (%) (U2OS; [1]): 3%
- Population Membrane Permeable-Phenotype (%) (U2OS; [1]): 16%
- Population Mitochondria Different-Phenotype (%) (U2OS; [1]): 15%
- Population Mitotic Cells (%) (U2OS; [1]): 53%
- Population Normal (%) (U2OS; [1]): 96%
- Population Pyknosed Nuclei (%) (U2OS; [1]): 7%
- Population Tubulin-Different-Phenotype (%) (U2OS; [1]): 13%
- Total Cell Count (U2OS; [1]): 164
- Population Apoptotic (%) (U2OS; [2]): 0%
- Population Fragmented Nuclei (%) (U2OS; [2]): 10%
- Population Healthy Nuclei (%) (U2OS; [2]): 87%
- Population Hoechst High Intensity Objects (%) (U2OS; [2]): 7%
- Population Membrane Permeable-Phenotype (%) (U2OS; [2]): 17%
- Population Mitochondria Different-Phenotype (%) (U2OS; [2]): 31%
- Population Mitotic Cells (%) (U2OS; [2]): 100%
- Population Normal (%) (U2OS; [2]): 92%
- Population Pyknosed Nuclei (%) (U2OS; [2]): 1%
- Population Tubulin-Different-Phenotype (%) (U2OS; [2]): 35%
- Total Cell Count (U2OS; [2]): 113
- Population Apoptotic (%) (U2OS; [3]): 50%
- Population Fragmented Nuclei (%) (U2OS; [3]): 16%
- Population Healthy Nuclei (%) (U2OS; [3]): 63%
- Population Hoechst High Intensity Objects (%) (U2OS; [3]): 6%
- Population Membrane Permeable-Phenotype (%) (U2OS; [3]): 30%
- Population Mitochondria Different-Phenotype (%) (U2OS; [3]): 54%
- Population Mitotic Cells (%) (U2OS; [3]): 50%
- Population Normal (%) (U2OS; [3]): 93%
- Population Pyknosed Nuclei (%) (U2OS; [3]): 20%
- Population Tubulin-Different-Phenotype (%) (U2OS; [3]): 96%
- Total Cell Count (U2OS; [3]): 196
- Population Apoptotic (%) (U2OS; [4]): 46%
- Population Fragmented Nuclei (%) (U2OS; [4]): 8%
- Population Healthy Nuclei (%) (U2OS; [4]): 72%
- Population Hoechst High Intensity Objects (%) (U2OS; [4]): 11%
- Population Membrane Permeable-Phenotype (%) (U2OS; [4]): 18%
- Population Mitochondria Different-Phenotype (%) (U2OS; [4]): 52%
- Population Mitotic Cells (%) (U2OS; [4]): 53%
- Population Normal (%) (U2OS; [4]): 88%
- Population Pyknosed Nuclei (%) (U2OS; [4]): 18%
- Population Tubulin-Different-Phenotype (%) (U2OS; [4]): 98%
- Total Cell Count (U2OS; [4]): 111
- Population Apoptotic (%) (U2OS; [5]): 25%
- Population Fragmented Nuclei (%) (U2OS; [5]): 6%
- Population Healthy Nuclei (%) (U2OS; [5]): 84%
- Population Hoechst High Intensity Objects (%) (U2OS; [5]): 2%
- Population Membrane Permeable-Phenotype (%) (U2OS; [5]): 12%
- Population Mitochondria Different-Phenotype (%) (U2OS; [5]): 28%
- Population Mitotic Cells (%) (U2OS; [5]): 75%
- Population Normal (%) (U2OS; [5]): 97%
- Population Pyknosed Nuclei (%) (U2OS; [5]): 9%
- Population Tubulin-Different-Phenotype (%) (U2OS; [5]): 13%
- Total Cell Count (U2OS; [5]): 218
- Population Apoptotic (%) (U2OS; [6]): 44%
- Population Fragmented Nuclei (%) (U2OS; [6]): 13%
- Population Healthy Nuclei (%) (U2OS; [6]): 79%
- Population Hoechst High Intensity Objects (%) (U2OS; [6]): 13%
- Population Membrane Permeable-Phenotype (%) (U2OS; [6]): 14%
- Population Mitochondria Different-Phenotype (%) (U2OS; [6]): 26%
- Population Mitotic Cells (%) (U2OS; [6]): 55%
- Population Normal (%) (U2OS; [6]): 86%
- Population Pyknosed Nuclei (%) (U2OS; [6]): 7%
- Population Tubulin-Different-Phenotype (%) (U2OS; [6]): 35%
- Total Cell Count (U2OS; [6]): 126
- Population Apoptotic (%) (U2OS; [7]): 75%
- Population Fragmented Nuclei (%) (U2OS; [7]): 17%
- Population Healthy Nuclei (%) (U2OS; [7]): 50%
- Population Hoechst High Intensity Objects (%) (U2OS; [7]): 18%
- Population Membrane Permeable-Phenotype (%) (U2OS; [7]): 33%
- Population Mitochondria Different-Phenotype (%) (U2OS; [7]): 91%
- Population Mitotic Cells (%) (U2OS; [7]): 24%
- Population Normal (%) (U2OS; [7]): 81%
- Population Pyknosed Nuclei (%) (U2OS; [7]): 31%
- Population Tubulin-Different-Phenotype (%) (U2OS; [7]): 94%
- Total Cell Count (U2OS; [7]): 227
- Population Apoptotic (%) (U2OS; [8]): 64%
- Population Fragmented Nuclei (%) (U2OS; [8]): 15%
- Population Healthy Nuclei (%) (U2OS; [8]): 59%
- Population Hoechst High Intensity Objects (%) (U2OS; [8]): 17%
- Population Membrane Permeable-Phenotype (%) (U2OS; [8]): 30%
- Population Mitochondria Different-Phenotype (%) (U2OS; [8]): 87%
- Population Mitotic Cells (%) (U2OS; [8]): 35%
- Population Normal (%) (U2OS; [8]): 82%
- Population Pyknosed Nuclei (%) (U2OS; [8]): 25%
- Population Tubulin-Different-Phenotype (%) (U2OS; [8]): 97%
- Total Cell Count (U2OS; [8]): 141
